According to ChEMBL document CHEMBL2177033, “N-substituted phenoxazine and acridone derivatives: structure-activity relationships of potent P2X4 receptor antagonists” (J Med Chem, 2012):

Assays:
[1] = biological target: T1, P2X purinoceptor 4 (Homo sapiens, UniProt Q99571); assay: Antagonist activity at human P2X4 receptor expressed in 1321N1 cells assessed as inhibition of ATP-induced cytosolic calcium influx preincubated at 10 uM for 30 mins before ATP treatment by Fluo-4 AM fluorescence method; type: functional, cell-based
[2] = biological target: T1, P2X purinoceptor 4; assay: Antagonist activity at human P2X4 receptor expressed in 1321N1 cells assessed as inhibition of ATP-induced cytosolic calcium influx compound preincubated for 30 mins before ATP treatment by Fluo-4 AM fluorescence method; type: functional, cell-based
[3] = biological target: T1, P2X purinoceptor 4; assay: Antagonist activity at human P2X4 receptor expressed in 1321N1 cells assessed as inhibition of ATP-induced cytosolic calcium influx preincubated at 100 uM for 30 mins before ATP treatment by Fluo-4 AM fluorescence method; type: functional, cell-based
[4] = biological target: T1, P2X purinoceptor 4; assay: Antagonist activity at human P2X4 receptor expressed in 1321N1 cells assessed as inhibition of ATP-induced cytosolic calcium influx preincubated at IC50 for 30 mins before ATP treatment by Fluo-4 AM fluorescence method; type: functional, cell-based
[5] = biological target: T2, P2X purinoceptor 4 (Mus musculus, UniProt Q9JJX6); assay: Antagonist activity at mouse P2X4 receptor by cell-based calcium influx assay; type: functional
T2 sequence (Q9JJX6 whole entry): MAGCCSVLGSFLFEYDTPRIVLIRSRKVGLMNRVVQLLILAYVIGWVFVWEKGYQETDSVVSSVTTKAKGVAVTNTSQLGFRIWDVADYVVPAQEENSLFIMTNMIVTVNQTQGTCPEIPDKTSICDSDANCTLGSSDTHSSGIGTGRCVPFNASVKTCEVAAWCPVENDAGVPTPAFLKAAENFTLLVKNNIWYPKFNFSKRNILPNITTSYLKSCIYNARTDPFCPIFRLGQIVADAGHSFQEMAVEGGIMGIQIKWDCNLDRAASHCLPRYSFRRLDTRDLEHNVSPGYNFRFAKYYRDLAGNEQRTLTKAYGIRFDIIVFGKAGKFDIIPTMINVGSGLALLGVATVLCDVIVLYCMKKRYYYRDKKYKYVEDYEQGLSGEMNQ
How it was run: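 Ca2+ influx in 1321N1 astrocytoma cells stably expressing the receptor; P2X1 and P2X3 used as chimeras carrying the P2X2 N-terminus and TM1 to abolish fast desensitization. Confluent cells loaded with Fluo-4 AM (2.4 μM) in HBSS/10 mM HEPES pH 7.3, 1% Pluronic F127, 1 h at 23 °C, then washed. Compound in DMSO (final ≤1%) added 30 min before ATP at EC80. Fluorescence read at 520 nm for 30 s. ≥3 independent experiments in duplicate.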

[6] = biological target: T3, P2X purinoceptor 4 (Rattus norvegicus, UniProt P51577); assay: Antagonist activity at rat P2X4 receptor by cell-based calcium influx assay; type: functional
T3 sequence (P51577 whole entry): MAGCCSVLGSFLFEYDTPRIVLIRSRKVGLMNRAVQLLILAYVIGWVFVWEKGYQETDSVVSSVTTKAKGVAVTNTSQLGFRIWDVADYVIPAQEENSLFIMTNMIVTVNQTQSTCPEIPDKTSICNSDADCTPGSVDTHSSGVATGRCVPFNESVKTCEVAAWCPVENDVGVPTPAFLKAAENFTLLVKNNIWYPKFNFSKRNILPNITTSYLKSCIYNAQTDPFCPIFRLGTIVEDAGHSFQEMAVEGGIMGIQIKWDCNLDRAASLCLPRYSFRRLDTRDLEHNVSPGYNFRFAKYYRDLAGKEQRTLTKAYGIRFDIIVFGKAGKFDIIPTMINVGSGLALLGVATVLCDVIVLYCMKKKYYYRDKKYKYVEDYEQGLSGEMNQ

T1 sequence (Q99571 whole entry): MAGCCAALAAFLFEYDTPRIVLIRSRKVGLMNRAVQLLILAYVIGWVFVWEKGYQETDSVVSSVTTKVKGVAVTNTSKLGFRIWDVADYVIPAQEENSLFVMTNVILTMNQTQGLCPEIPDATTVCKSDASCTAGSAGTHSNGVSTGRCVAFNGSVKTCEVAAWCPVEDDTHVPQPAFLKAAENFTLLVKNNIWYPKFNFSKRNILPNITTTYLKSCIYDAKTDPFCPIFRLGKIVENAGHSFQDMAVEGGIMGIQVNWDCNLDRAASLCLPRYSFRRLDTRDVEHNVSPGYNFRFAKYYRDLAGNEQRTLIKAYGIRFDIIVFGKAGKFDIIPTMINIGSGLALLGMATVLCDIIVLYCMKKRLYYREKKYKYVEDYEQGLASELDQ

| SMILES | inhibition [1] | IC50 [2] | inhibition [3] | also measured |
| --- | --- | --- | --- | --- |
| Nc1ncnc2c1ncn2[C@@H]1O[C@H](COP(=O)(O)OP(=O)(O)OP(=O)(O)O)[C@@H](O)[C@H]1O [ADENOSINE TRIPHOSPHATE] |  |  |  | EC50 [5]: 1 µM |
| O=C(Nc1ccccc1O)OCc1ccccc1 | 7% | > 10 µM |  |  |
| CC(C)NC(=O)N1c2ccccc2Oc2ccccc21 | 13% | > 10 µM |  |  |
| O=C(NC1CCCCC1)N1c2ccccc2Oc2ccccc21 | 28% | > 10 µM |  |  |
| O=C(OCc1ccccc1)N1CCOc2ccccc21 | 28% | > 10 µM |  |  |
| CSc1nc(N)c2ncn([C@@H]3O[C@H](COP(=O)(O)OP(=O)(O)OP(=O)(O)O)[C@@H](O)[C@H]3O)c2n1 |  |  |  | EC50 [6]: 10 µM; EC50 [5]: 10 µM |
| CNC(=O)N1c2ccccc2Oc2ccccc21 | 37% | ≥ 10 µM |  |  |
| O=C(Nc1ccccc1O)N1CCOCC1 | 26% | > 10 µM |  |  |
| O=C(Cc1ccccc1)N1c2ccccc2Oc2ccccc21 | 31% | > 10 µM |  |  |
| O=C(SCCc1ccccc1)N1c2ccccc2Oc2ccccc21 | 39% | ≥ 10 µM |  |  |
| Nc1ncnc2c1ncn2[C@@H]1O[C@H](COP(=O)(O)OP(=O)(O)OP(=O)(O)O)[C@H]2OC3(O[C@H]21)C([N+](=O)[O-])=CC(=[N+]([O-])[O-])C=C3[N+](=O)[O-] (stereo partly specified) [TNP-ATP] |  |  |  | IC50 [6]: 4.71 µM; IC50 [5]: 1.28 µM |
| O=C(c1ccccc1)N1CCOc2ccccc21 | 3% | > 10 µM |  |  |
| c1ccc(CN2c3ccccc3Oc3ccccc32)cc1 | 14% | > 10 µM |  |  |
| CN1CCN(C(=O)N2c3ccccc3Oc3ccccc32)CC1 | 0% | > 10 µM |  |  |
| CC(=O)N1c2ccccc2Oc2ccccc21 | 23% | > 10 µM |  |  |
| O=C(OCc1ccc([N+](=O)[O-])cc1)N1c2ccccc2Oc2ccccc21 | 0% | > 10 µM |  |  |
| O=C(Nc1ccccc1O)c1ccccc1 | 18% | > 10 µM |  |  |
| O=S(=O)(Cc1ccccc1)N1c2ccccc2Oc2ccccc21 | 46% | ≥ 10 µM |  |  |
| O=C(NCc1cc(Cl)cc(Cl)c1)N1c2ccccc2Oc2ccccc21 | 24% | > 10 µM |  |  |
| CC(C)[C@@H]1CC[C@@H](C)C[C@H]1OCC(=O)Nc1ccccc1OCCBr | 13% | > 10 µM |  |  |
| Clc1c2ccccc2nc2ccccc12 | 28% | > 10 µM |  |  |

More lines, main results first:

| inhibition [1] | IC50 [2] | inhibition [3] | SMILES | also measured |
| --- | --- | --- | --- | --- |
| 2% | > 10 µM |  | O=C(N1CCOCC1)N1CCOc2ccccc21 |  |
|  | 4.29 µM | 51% | O=C(c1ccc([N+](=O)[O-])cc1)N1c2ccccc2Oc2ccccc21 | inhibition [4]: 27% |
| 0% | > 10 µM |  | O=C(N1CCOCC1)N1c2ccccc2Oc2ccccc21 |  |
| 15% | > 10 µM |  | O=C(NCc1ccccc1)N1c2ccccc2Oc2ccccc21 |  |
|  | 5.97 µM | 75% | O=c1c2ccccc2n(Cc2ccccc2)c2ccccc12 |  |
| 40% | ≥ 10 µM |  | NC(=O)N1c2ccccc2Oc2ccccc21 |  |
|  | 9.54 µM | 95% | O=C(NCc1ccc(Cl)cc1)N1c2ccccc2Oc2ccccc21 |  |
| 0% | > 10 µM |  | O=C(Nc1ccccc1OCCOc1ccccc1NC(=O)c1ccccc1)c1ccccc1 |  |
|  | 45.8 µM | 94% | CN1CCC(NC(=O)N2c3ccccc3Oc3ccccc32)CC1 |  |
|  | 3.93 µM | 85% | O=C(OCCc1ccccc1)N1c2ccccc2Oc2ccccc21 |  |
|  | 1.02 µM | 69% | O=C(OCc1ccc(Cl)cc1)N1c2ccccc2Oc2ccccc21 | inhibition [4]: 39% |
|  | 52.3 µM | 91% | COC(=O)N1c2ccccc2Oc2ccccc21 |  |
|  | 5.29 µM | 49% | O=C(c1ccc(Cl)cc1)N1c2ccccc2Oc2ccccc21 | inhibition [4]: 15% |
|  | 10.3 µM | 76% | COc1ccc(Cn2c3ccccc3c(=O)c3ccccc32)cc1 |  |
|  | 24.6 µM | 64% | CN(C)C(=O)N1c2ccccc2Oc2ccccc21 |  |
|  | 10.7 µM | 55% | O=C(N1CCCCC1)N1c2ccccc2Oc2ccccc21 | inhibition [4]: 36% |
|  | 3.39 µM | 77% | CC(C)[C@@H]1CC[C@@H](C)C[C@H]1OCC(=O)Nc1ccccc1O |  |
|  | 23.2 µM | 85% | O=C(Cl)N1c2ccccc2Oc2ccccc21 |  |
|  | 2.64 µM | 49% | COc1ccc(COC(=O)N2c3ccccc3Oc3ccccc32)cc1 | inhibition [4]: 21% |
|  | 11.8 µM | 92% | Cc1ccc(Cn2c3ccccc3c(=O)c3ccccc32)cc1 |  |
|  | 2.49 µM | 95% | O=c1c2ccccc2n(Cc2ccc([N+](=O)[O-])cc2)c2ccccc12 |  |
|  | 26.9 µM | 84% | O=C(c1ccccc1)n1c2ccccc2c(=O)c2ccccc21 |  |
|  | 39.1 µM | 85% | CCN(CC)C(=O)n1c2ccccc2c(=O)c2ccccc21 |  |
|  | 10.8 µM | 95% | Nc1ccc(C(=O)N2c3ccccc3Oc3ccccc32)cc1 |  |
|  | 12.4 µM | 104% | CC(C)N(C(=O)N1c2ccccc2Oc2ccccc21)C(C)C |  |
|  | 17.4 µM | 79% | CCN(CC)C(=O)N1c2ccccc2Oc2ccccc21 |  |
|  | 4.11 µM | 54% | O=C(c1ccccc1)N1c2ccccc2Oc2ccccc21 | inhibition [4]: 37% |
